# Experiments:
# [1] = Elimination half life in ICR mouse at 25 mg/kg, po via bolus administration by LC-MS/MS analysis; assay type: ADME, organism-based; settings: in vivo, read-out: beta t1/2 (converted)
# Outline: (§1)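 Single-dose PK in male ICR mice, bolus p.o. 25 mg/kg or i.v. 2.5 mg/kg. Plasma concentration followed over time, n = 3. Parameters derived by noncompartmental analysis of the concentration–time curves. Oral bioavailability calculated from AUC.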
# [2] = Elimination half life in ICR mouse at 2.5 mg/kg, iv by LC-MS/MS analysis; assay type: ADME, organism-based; settings: in vivo, read-out: beta t1/2 (converted); outline: as §1
# [3] = Tmax in ICR mouse at 25 mg/kg, po via bolus administration by LC-MS/MS analysis; assay type: ADME, organism-based; settings: in vivo
# Outline: (§2)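 Male ICR mice, single oral bolus at 25 mg/kg. Serum concentration-time profiles (n = 3) analysed by noncompartmental analysis.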
# [4] = AUCt in ICR mouse at 2.5 mg/kg, iv by LC-MS/MS analysis; assay type: ADME, organism-based; settings: in vivo; outline: as §1
# [5] = Volume of distribution at steady state in ICR mouse at 2.5 mg/kg, iv by LC-MS/MS analysis; assay type: ADME, organism-based; settings: in vivo, read-out: Vdss
# Outline: (§3)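 Male ICR mice, single i.v. bolus at 2.5 mg/kg. Serum concentration-time curves (n = 3) analysed noncompartmentally to give Tmax and steady-state volume of distribution.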
# Streptococcus pneumoniae [6] = assay: Antibacterial activity against Streptococcus pneumoniae D39 after 20 hrs by CLSI-based microdilution method; assay type: functional; settings: D39, 20 h
# [7] = Drug metabolism in ICR mouse liver microsomes assessed as (2S,3S,4S,5R,6R)-6-[[4-[(R)-[(1S,2S,4S,5Z)-5-ethylidenequinuclidin-2-yl]-hydroxy-methyl]-6-quinolyl]oxy]-3,4,5-trihydroxy-tetrahydropyran-2-carboxylic acid metabolite formation at 10 uM preincubated with NADPH for 10 mins by LC-MS/MS analysis; assay type: ADME, Microsome
# [8] = Drug metabolism in ICR mouse liver microsomes assessed as [(1S,2S,4S,5Z)-5-ethylidenequinuclidin-2-yl]-(6-hydroxy-4-quinolyl)methanone metabolite formation at 10 uM preincubated with NADPH for 10 mins by LC-MS/MS analysis; assay type: ADME, Microsome
# [9] = Drug metabolism in ICR mouse liver microsomes assessed as ) 6-(cyclobutoxy)-4-[(R)-hydroxy-[(1S,2S,4S,5Z)-5-(2-hydroxyethylidene)quinuclidin-2-yl]methyl]-1H-quinolin-2-one metabolite formation at 10 uM preincubated with NADPH for 10 mins by LC-MS/MS analysis; assay type: ADME, Microsome
# [10] = Oral bioavailability in ICR mouse at 25 mg/kg via bolus administration by LC-MS/MS analysis; assay type: ADME, organism-based; settings: in vivo; outline: as §2
# [11] = Cytotoxicity against human HepG2 cells assessed as reduction in cell viability after 48 hrs by Alamar Blue assay; assay type: cell-based
# [12] = Drug metabolism in ICR mouse liver microsomes at 10 uM preincubated with NADPH for 10 mins and measured after 60 mins by LC-MS/MS analysis; assay type: ADME, Microsome; settings: read-out: Drug metabolism
# [13] = AUCt in ICR mouse at 25 mg/kg, po via bolus administration by LC-MS/MS analysis; assay type: ADME, organism-based; settings: in vivo; outline: as §1
# [14] = Cmax in ICR mouse at 2.5 mg/kg, iv by LC-MS/MS analysis; assay type: ADME, organism-based; set-up: dose 2.5 mg/kg, route intravenous; settings: in vivo; outline: as §1
# [15] = Cmax in ICR mouse at 25 mg/kg, po via bolus administration by LC-MS/MS analysis; assay type: ADME, organism-based; set-up: dose 25 mg/kg, route oral; settings: in vivo; outline: as §1
# [16] = Drug level in ICR mouse liver microsomes treated with 6-Cyclobutoxy-(R)-4-[((1S,2S,4S,5Z)-5-ethylidene-1-azabicyclo-[2.2.2]octan-2-yl)hydroxymethyl]quinoline at 10 uM preincubated with NADPH for 10 mins and measured after 90 mins by LC-MS/MS analysis; assay type: ADME, Microsome; settings: 1.5 h
# [17] = Tmax in ICR mouse at 2.5 mg/kg, iv by LC-MS/MS analysis; assay type: ADME, organism-based; settings: in vivo; outline: as §3
# [18] = Clearance in ICR mouse at 2.5 mg/kg, iv by LC-MS/MS analysis; assay type: ADME, organism-based; settings: in vivo; outline: as §1
# [19] = Drug metabolism in ICR mouse liver microsomes assessed as [6-(cyclobutoxy)-4-quinolyl]-[(1S,2S,4S,5Z)-5-(2-hydroxyethylidene)quinuclidin-2-yl]methanone metabolite formation at 10 uM preincubated with NADPH for 10 mins by LC-MS/MS analysis; assay type: ADME, Microsome
# [20] = Drug level in ICR mouse liver microsomes treated with 6-Cyclobutoxy-(R)-4-[((1S,2S,4S,5E)-5-ethylidene-1-azabicyclo[2.2.2]octan-2-yl)hydroxymethyl]quinoline at 10 uM preincubated with NADPH for 10 mins and measured after 90 mins by LC-MS/MS analysis; assay type: ADME, Microsome; settings: 1.5 h
# [21] = Mitochondrial toxicity in human HepG2 cells assessed as reduction in cell viability after 24 hrs in presence of galactose by CellTiter-Glo assay; assay type: cell-based
# Outline: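 HepG2 cells are grown in DMEM supplemented with 10 mM galactose or 10 mM glucose and treated for 24 h. Viability is read by CellTiter-Glo luminescence. The CC90 is the concentration inhibiting 90% of cell viability, taken from dose–response curves. Oligomycin and tamoxifen serve as controls.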
# [22] = Mitochondrial toxicity in human HepG2 cells assessed as reduction in cell viability after 24 hrs in presence of glucose by CellTiter-Glo assay; assay type: cell-based
# Outline: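 HepG2 cells grown in DMEM with 10 mM glucose, treated 24 h; viability read by CellTiter-Glo luminescence. Value is the concentration giving 90% loss of viability (CC90) from dose-response curves, top concentration 300 µM.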
# Enterococcus faecalis = assay: Antibacterial activity against Enterococcus faecalis; assay type: functional
# Enterococcus faecium = assay: Antibacterial activity against Enterococcus faecium; assay type: functional
# Streptococcus pyogenes = assay: Antibacterial activity against Streptococcus pyogenes; assay type: functional
# Streptococcus pneumoniae [23] = assay: Antibacterial activity against Streptococcus pneumoniae; assay type: functional
# Outline: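 MIC read per CLSI guidelines as the lowest concentration giving complete inhibition of visible growth. The main screen used strain D39. A further panel covered drug-sensitive, multidrug-resistant and optochin-resistant strains, including R6 carrying atpE point mutations G142C or G145A made by a PCR-based approach.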
# Staphylococcus aureus = assay: Antibacterial activity against Staphylococcus aureus; assay type: functional
# [24] = tested on: Staphylococcus epidermidis; assay: Antibacterial activity against Staphylococcus epidermidis; assay type: functional
# [25] = tested on: Streptococcus pneumoniae D39; assay: Inhibition of wild-type Streptococcus pneumoniae D39 ATP synthase atpE assessed as intracellular pH at 10 uM measured at 5 mins intervals by pH-sensitive GFP-based fluorescence assay (reference value: 7.34 +/- 0.04); assay type: cell-based
# Outline: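 S. pneumoniae D39 WT and isogenic atpE G142C or G145A mutants carry a plasmid-borne ratiometric pH-sensitive GFP biosensor. Cells are in PBS pH 7.2 with 10 mM glucose and are treated with compound, DMSO (0.5% v/v) or CCCP (10 µM). Intracellular pH is read immediately and at 5-min intervals. Two independent experiments, each in triplicate.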
smiles,measurement,setting,value
C/C=C1\C[N@]2CC[C@H]1C[C@H]2[C@H](O)c1ccnc2ccc(OC3CCC3)cc12,half-life,[1],41.4 min
same,half-life,[2],25.2 min
same,Tmax,[3],15 min
same,AUC(0-t),[4],235 ng·h/mL
same,Vd,[5],6.3 L/kg
same,MIC,Streptococcus pneumoniae [6],1.4 µM
same,Drug metabolism,[7],Metabolite_Detected
same,Drug metabolism,[8],Metabolite_Detected
same,Drug metabolism,[9],Metabolite_Detected
same,bioavailability,[10],13.6%
same,CC50 at 48 h,[11],59 µM
same,"metabolised at 1 h, 10 µM",[12],99.8%
same,AUC(0-t),[13],319 ng·h/mL
same,Cmax,[14],521 ng/mL
same,Cmax,[15],207 ng/mL
same,Drug uptake,[16],Active
same,Tmax,[17],1.98 min
same,clearance,[18],172 mL/min/kg
same,Drug metabolism,[19],Metabolite_Detected
same,Drug uptake,[20],Active
O=c1cc([C@@H](O)[C@@H]2C[C@@H]3CC[N@@]2C/C3=C\CO)c2cc(OC3CCC3)ccc2[nH]1,Drug uptake,[16],Active
same,Drug uptake,[20],Active
OC(c1cc(C2C[C@H]3CC[C@@H]2CC3)nc2c(Cl)c(Cl)ccc12)C1CCCCN1 (stereo not given in full),MIC,Enterococcus faecalis,1.5 to 6.3 µg/mL
same,MIC,Enterococcus faecium,1.5 to 6.3 µg/mL
same,MIC,Streptococcus pyogenes,1.5 to 6.3 µg/mL
same,MIC,Streptococcus pneumoniae [23],0.08 to 1.25 µg/mL
same,MIC,Staphylococcus aureus,1.5 to 6.3 µg/mL
same,MIC,[24],1.5 to 6.3 µg/mL
N#CC(C#N)=NNc1cccc(Cl)c1,pH,[25],5.43
O=C(c1ccnc2ccc(OC3CCC3)cc12)[C@@H]1C[C@@H]2CC[N@@]1C/C2=C\CO,Drug uptake,[16],Active
same,Drug uptake,[20],Active
C/C=C1\C[N@]2CC[C@H]1C[C@H]2[C@H](O)c1ccnc2ccc(O[C@H]3O[C@H](C(=O)O)[C@@H](O)[C@H](O)[C@H]3O)cc12,Drug uptake,[16],Active
same,Drug uptake,[20],Active

# Source: ChEMBL document CHEMBL4400546, “A Cinchona Alkaloid Antibiotic That Appears To Target ATP Synthase in Streptococcus pneumoniae” (J Med Chem, 2019)
